Experiment [1] is described as follows: reducers of endogenous Her2 protein level, primary screen, SKBR3 breast tumor cells, AlphaScreen, ATP viability (AID 461;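 active means Her2 level under about 52% in both replicate screens, with viability over 70% of control, limit read from the data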;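 on Her2 level: lower value means less Her2 protein in the cells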;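 on viability: percent of carrier control wells set as 100% viability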). The settings on record: 18-24 h, measured here: SKBR3 viability, ATP luminescence, at 10 µM.
Experiment [2] has as its target Receptor tyrosine-protein kinase erbB-2 (Homo sapiens) (UniProt P04626). The description is as above. The note with it: 18-24 h, at 10 µM, stronger effect = lower value.
Experiment [3] can be described thus: SK-BR-3 cell growth inhibitors, pilot screen, 24 h, human (AID 572;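 active means viability at or below 10% of carrier control in both of two separate runs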;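 further: compound exposure lasted between 18 and 24 h rather than exactly 24 h; 100% = carrier-treated control wells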). The settings on record: SK-BR-3 viability, CellTiter-Glo luminescence, at 10 µM, stronger effect = lower value.
Experiment [4] is described as follows: HUVEC growth inhibition – cell-based, human, primary screen (AID 575).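 Further: 100% = median of untreated cell wells with 0.1% DMSO on each plate.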 The settings on record: HUVEC proliferation, CellTiter-Glo luminescence, 72 h; at 10 µM; stronger effect = lower value. The method, boiled down: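 Test system: primary human umbilical vein endothelial cells. Quantity: 1250 cells/well. Compound: single 10 µM dose, 0.1% DMSO, from 5x medium stock. Timing: 72 h treatment at 37 °C. Detection: ATP-based CellTiter-Glo luminescent read. Benchmarks: vehicle and MePR control wells. Format: 384-well plates coated with collagen.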

Experiment [5] can be described thus: growth inhibitors of H69AR lung tumor, primary screen, human, duplicate replicates (AID 580;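 active means viability at or under a set limit in both replicates, limit being median viability minus 3 SD, cut at about 48% in these data, passing the limit was not always enough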;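 further: 100% = mean luminescence of untreated wells and 0% = no signal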). The settings on record: H69AR lung tumor cells viability, ATP luminescence, 72 h; at 10 µM; stronger effect = lower value.
Experiment [6] in a line: reversal of MRP1-mediated doxorubicin resistance, pilot screen, H69AR cells, doxorubicin co-treatment (AID 601;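 active means viability loss from added drug above about 55%, and viability with drug at most 40%, in both replicates, limit read from the data, passing the limit was not always enough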). The settings on record: CellTiter-Glo, 72 h, at 10 µM; for differential viability (reversal): stronger effect = higher value.
Experiment [7] is described as follows: 384-well plate pilot, post-Golgi transport modulator project, inhibition of yeast transport mutant growth (AID 636; in the data active means inhibition above about 31%). The settings on record: absorbance 615 nm, about 18 h, stronger effect = higher value.
Experiment [8] in a line: growth suppression of yeast trafficking mutant, preliminary HTS, modulators of trafficking downstream of Golgi apparatus project, 1536-format plate, OD 615 nm (AID 637; in the data active means inhibition above about 30%). The settings on record: yeast transport mutant growth, absorbance 615 nm, 18 h; stronger effect = higher value.
The mark [9] stands for this setting: H69AR cells + 2 uM doxorubicin, measured here: viability with 2 uM doxorubicin, stronger effect = lower value.
Setting [10] is: H69AR cells, compound alone cytotoxicity.

Active and inactive are the calls of the source.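 How the source made its calls, unless noted: active means viability at or below 30% in both replicate assays; inconclusive means viability at or below 30% in just one of the two assays; inactive means the rest.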

The text below walks through data of PubChem BioAssay.

Receptor tyrosine-protein kinase erbB-2 (Homo sapiens), sequence (P04626 whole entry, looked up): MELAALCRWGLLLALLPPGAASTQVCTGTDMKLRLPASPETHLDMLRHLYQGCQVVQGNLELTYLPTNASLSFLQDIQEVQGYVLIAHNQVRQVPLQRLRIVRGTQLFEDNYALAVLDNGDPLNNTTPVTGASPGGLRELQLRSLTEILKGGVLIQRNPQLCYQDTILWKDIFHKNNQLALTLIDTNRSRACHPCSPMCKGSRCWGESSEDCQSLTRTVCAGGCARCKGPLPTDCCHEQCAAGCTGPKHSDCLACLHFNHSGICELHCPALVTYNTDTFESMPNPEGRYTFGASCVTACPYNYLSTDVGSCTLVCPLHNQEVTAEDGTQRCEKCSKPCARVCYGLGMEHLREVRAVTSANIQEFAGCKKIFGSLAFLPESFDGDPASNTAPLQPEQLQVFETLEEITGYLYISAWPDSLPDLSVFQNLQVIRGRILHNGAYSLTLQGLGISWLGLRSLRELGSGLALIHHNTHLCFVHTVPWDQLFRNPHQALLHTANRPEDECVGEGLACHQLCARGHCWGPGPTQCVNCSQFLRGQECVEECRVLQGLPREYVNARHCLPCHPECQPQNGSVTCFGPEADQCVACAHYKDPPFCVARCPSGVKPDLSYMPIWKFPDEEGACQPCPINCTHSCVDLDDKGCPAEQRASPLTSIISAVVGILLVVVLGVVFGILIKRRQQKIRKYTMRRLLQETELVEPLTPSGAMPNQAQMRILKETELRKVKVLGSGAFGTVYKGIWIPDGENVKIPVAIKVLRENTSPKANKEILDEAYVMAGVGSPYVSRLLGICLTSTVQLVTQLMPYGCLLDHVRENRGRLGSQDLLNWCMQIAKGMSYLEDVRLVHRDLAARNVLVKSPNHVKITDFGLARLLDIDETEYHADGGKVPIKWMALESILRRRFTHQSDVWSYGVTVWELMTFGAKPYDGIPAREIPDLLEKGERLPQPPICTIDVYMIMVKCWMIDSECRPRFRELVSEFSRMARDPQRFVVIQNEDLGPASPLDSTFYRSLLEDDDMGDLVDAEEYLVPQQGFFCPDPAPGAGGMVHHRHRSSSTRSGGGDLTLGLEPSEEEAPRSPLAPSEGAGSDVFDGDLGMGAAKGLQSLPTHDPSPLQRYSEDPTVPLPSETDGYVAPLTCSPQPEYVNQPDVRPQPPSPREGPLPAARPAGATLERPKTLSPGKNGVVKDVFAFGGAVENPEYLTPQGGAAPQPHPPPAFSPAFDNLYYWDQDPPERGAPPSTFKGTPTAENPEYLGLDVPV

As to `CCOC(=O)N1CCN(CC(=O)Nc2c(C(=O)OC)[nH]c3cccc(Cl)c23)CC1`, the viability was 102% in experiment [1]; 102% (inactive) in experiment [3]; 91.9% (inactive) in experiment [4]; 86.6% (inactive) in experiment [5]; 87.8% in experiment [6] (setting [9]); 86.6% in experiment [6] (setting [10]). The Her2 level in experiment [2] is 97.5% (inactive). For the same molecule, the differential viability (reversal) in experiment [6] (H69AR cells + 2 uM doxorubicin) is -1.14% (inactive). In addition, the values for the inhibition in experiment [7] and in experiment [8] were -6.08% (inactive) and 8.5% (inactive), respectively.

For `CCOc1ccc2c(c1)n(CO)c(=S)n2CO`, the viability is 107% in experiment [1]; 107% (inactive) in experiment [3]; 83.6% (inactive) in experiment [4]; 89.6% (inactive) in experiment [5]; 87.5% in experiment [6] (setting [9]); 89.6% in experiment [6] (setting [10]). Moreover, the Her2 level in experiment [2] is 74% (inactive). For the same molecule, the differential viability (reversal) in experiment [6] (H69AR cells + 2 uM doxorubicin) was 2.06% (inactive). For the same molecule, the inhibition in experiment [7] was -2.53% (inactive); in experiment [8], 0.81% (inactive).

Turning to `C=CCSc1nc2c(c(=O)[nH]c(=O)n2C)n1CC`, the viability was 78.5% in experiment [1]; 78.5% (inactive) in experiment [3]; 85.7% (inactive) in experiment [4]; 93.2% (inactive) in experiment [5]; 85.3% in experiment [6] (setting [9]); 93.2% in experiment [6] (setting [10]). In addition, the Her2 level in experiment [2] is 74% (inactive). Further, the differential viability (reversal) in experiment [6] (H69AR cells + 2 uM doxorubicin) was 7.82% (inactive). Besides, the inhibition in experiment [7] was -5.54% (inactive); in experiment [8], -3.11% (inactive).

Take `CC(C)(C)c1ccc(-c2nnc(SCCC#N)n2C2CCCC2)cc1`: the viability in experiment [1] is 73.5%; in experiment [3], 73.5% (inactive); in experiment [4], 65.7% (inactive); in experiment [5], 78.8% (inactive); in experiment [6] (setting [9]) it was 60.5%; in experiment [6] (setting [10]) it was 78.8%. Besides, in experiment [2], the Her2 level is 98.5% (inactive). In addition, the differential viability (reversal) in experiment [6] (H69AR cells + 2 uM doxorubicin) is 18.4% (inactive). In addition, the inhibition in experiment [7] is -4.32% (inactive); in experiment [8] it was -4.1% (inactive).

Turning to `COc1ccc(CN(C(=O)c2ccccc2OC)C2CCS(=O)(=O)C2)cc1` (stereo not given), the viability in experiment [1] was 95%; in experiment [3], 95% (inactive); in experiment [4], 115% (inactive); in experiment [5], 96.8% (inactive); in experiment [6] (setting [9]), 89.8%; in experiment [6] (setting [10]), 96.8%. Besides, the Her2 level in experiment [2] was 90.5% (inactive). Besides, in experiment [6] (H69AR cells + 2 uM doxorubicin), the differential viability (reversal) was 7.03% (inactive). Further, the inhibition is -0.53% (inactive) in experiment [7] and 9.34% (inactive) in experiment [8].

For the molecule `Cc1nn(-c2ccccc2)c2c1C(O)n1c(nc3ccccc31)S2` (stereo not given), the viability in experiment [1] was 91%; in experiment [3], 91% (inactive); in experiment [4], 50.9% (inactive); in experiment [5] it was 26.2% (active); in experiment [6] (setting [9]) it was 34.4%; in experiment [6] (setting [10]) it was 26.2%. The Her2 level in experiment [2] was 77.5% (inactive). Besides, the differential viability (reversal) in experiment [6] (H69AR cells + 2 uM doxorubicin) is -8.14% (inactive). Further, the inhibition is -6.85% (inactive) in experiment [7] and -0.79% (inactive) in experiment [8].

For `COc1ccc(C(C(C(=O)c2cccs2)N2CCOCC2)N2CCOCC2)cc1OC` (stereo not given), the viability was 102% in experiment [1]; 102% (inactive) in experiment [3]; 84.3% (inactive) in experiment [4]; 102% (inactive) in experiment [5]; 96.6% in experiment [6] (setting [9]); 102% in experiment [6] (setting [10]). In experiment [2], the Her2 level was 112% (inactive). Moreover, in experiment [6] (H69AR cells + 2 uM doxorubicin), the differential viability (reversal) is 4.94% (inactive). Further, the inhibition in experiment [7] was -1.97% (inactive); in experiment [8], 0% (inactive).

Take `Cc1cc(S(=O)(=O)n2cnc3ccccc32)c(C)cc1Cl`: the viability in experiment [1] is 86.5%; in experiment [3], 86.5% (inactive); in experiment [4] it was 99.1% (inactive); in experiment [5], 102% (inactive); in experiment [6] (setting [9]), 92.4%; in experiment [6] (setting [10]), 102%. Moreover, the Her2 level in experiment [2] was 120% (inactive). Besides, in experiment [6] (H69AR cells + 2 uM doxorubicin), the differential viability (reversal) was 9.41% (inactive). Besides, the inhibition was -3.42% (inactive) in experiment [7] and -3.97% (inactive) in experiment [8].

Turning to `COc1ccc(CC(=O)NCc2ccccc2)cc1S(=O)(=O)N1CCOCC1`, the viability in experiment [1] was 110%; in experiment [3] it was 110% (inactive); in experiment [4], 93.5% (inactive); in experiment [5] it was 89% (inactive); in experiment [6] (setting [9]) it was 98.1%; in experiment [6] (setting [10]), 89%. Also, the Her2 level in experiment [2] was 106% (inactive). Moreover, the differential viability (reversal) in experiment [6] (H69AR cells + 2 uM doxorubicin) was -9.06% (inactive). The results for the inhibition in experiment [7] and in experiment [8] were -2.5% (inactive) and 5.82% (inactive), respectively.

On to `O=C(NCc1ccccc1)N[C@@H](Cc1ccccc1)C(=O)O`, for which the viability is 96% in experiment [1]; 96% (inactive) in experiment [3]; 106% (inactive) in experiment [4]; 92.6% (inactive) in experiment [5]; 89.2% in experiment [6] (setting [9]); 92.6% in experiment [6] (setting [10]). Besides, in experiment [2], the Her2 level is 95% (inactive). For the same molecule, the differential viability (reversal) in experiment [6] (H69AR cells + 2 uM doxorubicin) is 3.32% (inactive). The figures for the inhibition in experiment [7] and in experiment [8] were -2.86% (inactive) and 3.5% (inactive), respectively.

For the molecule `Cc1c(NS(=O)(=O)c2ccc3c(c2)n(C)c(=O)n3C)c(=O)n(-c2ccccc2)n1C`, the viability in experiment [1] is 113%; in experiment [3], 113% (inactive); in experiment [4], 87.3% (inactive); in experiment [5], 94.2% (inactive); in experiment [6] (setting [9]) it was 90.8%; in experiment [6] (setting [10]), 94.2%. In addition, in experiment [2], the Her2 level was 93% (inactive). In experiment [6] (H69AR cells + 2 uM doxorubicin), the differential viability (reversal) is 3.4% (inactive). For the same molecule, the inhibition in experiment [7] is -4.67% (inactive); in experiment [8], -0.98% (inactive).

Regarding `CCn1cc(C(=O)OCc2ccc(F)cc2)c(=O)c2ccc(C)nc21`, the viability in experiment [1] is 104%; in experiment [3] it was 104% (inactive); in experiment [4] it was 89.3% (inactive); in experiment [5] it was 79.3% (inactive); in experiment [6] (setting [9]), 78.1%; in experiment [6] (setting [10]), 79.3%. The Her2 level in experiment [2] is 82% (inactive). In addition, the differential viability (reversal) in experiment [6] (H69AR cells + 2 uM doxorubicin) is 1.26% (inactive). The results for the inhibition in experiment [7] and in experiment [8] were -2.27% (inactive) and 0.16% (inactive), respectively.

Regarding `Cc1ccc(N2C(N)=NC(N)=NC23CCCC3)c(C)c1`, the viability was 98.5% in experiment [1]; 98.5% (inactive) in experiment [3]; 99.8% (inactive) in experiment [4]; 106% (inactive) in experiment [5]; 85% in experiment [6] (setting [9]); 106% in experiment [6] (setting [10]). Moreover, the Her2 level in experiment [2] was 95% (inactive). In addition, the differential viability (reversal) in experiment [6] (H69AR cells + 2 uM doxorubicin) was 20.6% (inactive). The figures for the inhibition in experiment [7] and in experiment [8] were -4.68% (inactive) and 1.11% (inactive), respectively.

As to `CC(C)CC(=O)N1CCN(S(=O)(=O)c2ccc(F)cc2)CC1`, the viability in experiment [1] is 86.5%; in experiment [3] it was 86.5% (inactive); in experiment [4], 86.5% (inactive); in experiment [5], 94.9% (inactive); in experiment [6] (setting [9]), 85.8%; in experiment [6] (setting [10]), 94.9%. The Her2 level in experiment [2] is 102% (inactive). Also, the differential viability (reversal) in experiment [6] (H69AR cells + 2 uM doxorubicin) was 9.04% (inactive). For the same molecule, the inhibition was 2.56% (inactive) in experiment [7] and 27% (inactive) in experiment [8].

Take `Cc1nnc(SCC(=O)NC(C)(C)C)n1CCc1ccccc1`: the viability in experiment [1] was 93.5%; in experiment [3], 93.5% (inactive); in experiment [4], 105% (inactive); in experiment [5] it was 95.6% (inactive); in experiment [6] (setting [9]) it was 91.4%; in experiment [6] (setting [10]) it was 95.6%. The Her2 level in experiment [2] was 92.5% (inactive). In addition, in experiment [6] (H69AR cells + 2 uM doxorubicin), the differential viability (reversal) was 4.22% (inactive). Besides, the inhibition is -6.53% (inactive) in experiment [7] and 5.65% (inactive) in experiment [8].

On to `Cc1ccc(N(Cc2ccco2)C(=O)c2cccc(S(=O)(=O)N(C)C)c2)cc1`, for which the viability in experiment [1] is 97.5%; in experiment [3], 97.5% (inactive); in experiment [4], 88.4% (inactive); in experiment [5] it was 96.7% (inactive); in experiment [6] (setting [9]) it was 99.6%; in experiment [6] (setting [10]), 96.7%. In experiment [2], the Her2 level was 104% (inactive). In experiment [6] (H69AR cells + 2 uM doxorubicin), the differential viability (reversal) is -2.84% (inactive). For the same molecule, the inhibition in experiment [7] was 0.53% (inactive); in experiment [8] it was -1% (inactive).
